Values after ≈ are worked out from the molar mass of the structure shown.
Key:
[1] = tested on: Bacillus subtilis; assay: Antibacterial activity against Bacillus subtilis at 200 ug/disc after 24 hrs by agar disc-diffusion method; type: functional; settings: for zone of inhibition at 200 µg/disc: read-out: DIZ
How it was run: (§1)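 Disc diffusion on Müller-Hinton agar. 8 mm filter-paper discs carried test solution in DMSO at 200 µg/disc and were placed on agar pre-inoculated with each bacterium. Incubated at 37 °C; inhibition zone diameter measured after 24 h. DMSO solvent control.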

[2] = tested on: Candida albicans; assay: Antifungal activity against Candida albicans at 200 ug/disc after 48 hrs by agar disc-diffusion method; type: functional; settings: read-out: DIZ
How it was run: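 Disc diffusion for Candida albicans on Müller-Hinton agar. 8 mm discs loaded at 200 µg/disc from DMSO, with clotrimazole 200 µg/disc as reference. Plates held at 25 °C for 48 h, then growth-inhibition zone diameter measured in mm.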

[3] = molecular target: T1, Dihydrofolate reductase (Bos taurus, UniProt P00376); assay: Inhibition of bovine liver DHFR measured every 1 min for 10 mins
T1 sequence (P00376 whole entry): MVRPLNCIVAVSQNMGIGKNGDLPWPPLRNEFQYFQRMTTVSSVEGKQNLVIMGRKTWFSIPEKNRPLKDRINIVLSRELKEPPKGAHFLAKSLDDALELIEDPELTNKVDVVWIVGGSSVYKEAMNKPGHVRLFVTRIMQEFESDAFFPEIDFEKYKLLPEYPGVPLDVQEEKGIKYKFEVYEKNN

[4] = tested on: Escherichia coli; assay: Antibacterial activity against Escherichia coli at 200 ug/disc after 24 hrs by agar disc-diffusion method; type: functional; settings: for zone of inhibition at 200 µg/disc: read-out: DIZ; how it was run: as §1
[5] = tested on: Staphylococcus aureus; assay: Antibacterial activity against Staphylococcus aureus at 200 ug/disc after 24 hrs by agar disc-diffusion method; type: functional; settings: for zone of inhibition at 200 µg/disc: read-out: DIZ; how it was run: as §1
[6] = tested on: Pseudomonas aeruginosa; assay: Antibacterial activity against Pseudomonas aeruginosa at 200 ug/disc after 24 hrs by agar disc-diffusion method; type: functional; settings: for zone of inhibition at 200 µg/disc: read-out: DIZ; how it was run: as §1
[7] = tested on: Pseudomonas aeruginosa; assay: Antibacterial activity against Pseudomonas aeruginosa after 24 hrs by microdilution susceptibility method; type: functional
[8] = tested on: Staphylococcus aureus; assay: Antibacterial activity against Staphylococcus aureus after 24 hrs by microdilution susceptibility method; type: functional
How it was run: (§2)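 Microdilution in Müller-Hinton broth. Compounds dissolved in DMSO at 64 µg/mL, then twofold dilutions from 64 down to 0.125 µg/ml. Inoculum 10^6 CFU/ml. Plates held 24 h at 37 °C. MIC taken as the lowest concentration giving no visible growth by eye.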

[9] = tested on: Bacillus subtilis; assay: Antibacterial activity against Bacillus subtilis after 24 hrs by microdilution susceptibility method; type: functional; how it was run: as §2
[10] = tested on: A549; assay: Cytotoxicity against human A549 cells after 48 hrs by MTT assay; type: functional; settings: A549, 48 h, read-out: LC50 (the source's name)
How it was run: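 A549 cells grown in DMEM with 1% antibiotic-antimycotic and 1% L-glutamine at 37 °C, 5% CO2, seeded at 10 x 10^3 cells/well for 24 h. Exposed in serum-free medium to 0.78–100 µM for 48 h, then MTT added for 4 h and dissolved overnight in 10% SDS.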

[11] = tested on: MCF7; assay: Cytotoxicity against human MCF7 cells after 48 hrs by MTT assay; type: functional; settings: MCF7, 48 h, read-out: LC50 (the source's name)
How it was run: (§3)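 HCT116, HepG2 and MCF7 cells grown in RPMI 1640 with 1% antibiotic-antimycotic and 1% L-glutamine at 37 °C, 5% CO2, seeded at 10 x 10^3 cells/well for 24 h. Exposed in serum-free medium to 0.78–100 µM for 48 h, then MTT added for 4 h and dissolved overnight in 10% SDS.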

[12] = tested on: HepG2; assay: Cytotoxicity against human HepG2 cells after 48 hrs by MTT assay; type: functional; settings: HepG2, 48 h, read-out: LC50 (the source's name); how it was run: as §3
[13] = tested on: HCT-116; assay: Cytotoxicity against human HCT116 cells after 48 hrs by MTT assay; type: functional; settings: HCT-116, 48 h, read-out: LC50 (the source's name); how it was run: as §3
[14] = tested on: Schistosoma mansoni; assay: Antischistosomal activity against Schistosoma mansoni assessed as mortality at 50 ug/ml after 24 hrs by microscopic analysis; type: functional
How it was run: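 Adult worms, 3 male plus 3 female per well, triplicate wells. Compounds in DMSO, 0.5% DMSO as negative control, praziquantel 0.1 µg/ml as positive control. Incubated 37 °C for 24 h, then scored under a dissecting microscope. Worms motionless for at least 1 min, coiled and darkened, counted dead. Activity given as % dead worms per well.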

[15] = tested on: Escherichia coli; assay: Antibacterial activity against Escherichia coli after 24 hrs by microdilution susceptibility method

## COc1ccc(-n2c(S)nnc2-c2csc(N)n2)cc1
[1]
  zone of inhibition at 200 µg/disc: 12 mm
[2]
  zone of inhibition at 200 µg/disc: 8 mm
[3]
  IC50: 21 µM
[4]
  zone of inhibition at 200 µg/disc: 8 mm
[5]
  zone of inhibition at 200 µg/disc: 8 mm
[6]
  zone of inhibition at 200 µg/disc: 8 mm

## Clc1ccccc1C(c1ccccc1)(c1ccccc1)n1ccnc1 [CLOTRIMAZOLE]
[2]
  zone of inhibition at 200 µg/disc: 21 mm

## O=C(O)c1cn(C2CC2)c2cc(N3CCNCC3)c(F)cc2c1=O [CIPROFLOXACIN]
[7]
  MIC: 1 µg/mL (≈ 3.02 µM)
[1]
  zone of inhibition at 200 µg/disc: 35 mm
[8]
  MIC: 0.5 µg/mL (≈ 1.51 µM)
[9]
  MIC: 0.5 µg/mL (≈ 1.51 µM)
[4]
  zone of inhibition at 200 µg/disc: 38 mm
[5]
  zone of inhibition at 200 µg/disc: 32 mm
[6]
  zone of inhibition at 200 µg/disc: 36 mm

## CC(=O)N(C(C)=O)c1nc(-c2nnc(S)n2-c2ccc(C)cc2)cs1
[10]
  CC50: 25 µM
[11]
  CC50: 23.8 µM
[1]
  zone of inhibition at 200 µg/disc: 8 mm
[2]
  zone of inhibition at 200 µg/disc: 8 mm
[12]
  CC50: 18.9 µM
[4]
  zone of inhibition at 200 µg/disc: 8 mm
[5]
  zone of inhibition at 200 µg/disc: 8 mm
[6]
  zone of inhibition at 200 µg/disc: 8 mm

## COc1cccc2c1C(=O)c1c(O)c3c(c(O)c1C2=O)C[C@@](O)(C(=O)CO)C[C@@H]3O[C@H]1C[C@H](N)[C@H](O)[C@H](C)O1 [DOXORUBICIN]
[10]
  CC50: 28.3 µM
[11]
  CC50: 26.1 µM
[13]
  CC50: 37.7 µM
[12]
  CC50: 21.4 µM

## O=C(C1CCCCC1)N1CC(=O)N2CCc3ccccc3C2C1 (centres undefined) [PRAZIQUANTEL]
[14]
  mortality at 50 µg/mL: 100%

## COc1ccc(-n2c(S)nnc2-c2csc(N(C(C)=O)C(C)=O)n2)cc1
[10]
  CC50: 35.4 µM
[14]
  mortality at 50 µg/mL: 6%
[1]
  zone of inhibition at 200 µg/disc: 14 mm
[2]
  zone of inhibition at 200 µg/disc: 8 mm
[3]
  IC50: 5 µM
[4]
  zone of inhibition at 200 µg/disc: 8 mm
[5]
  zone of inhibition at 200 µg/disc: 12 mm
[6]
  zone of inhibition at 200 µg/disc: 8 mm

## CN(Cc1cnc2nc(N)nc(N)c2n1)c1ccc(C(=O)N[C@@H](CCC(=O)O)C(=O)O)cc1 [METHOTREXATE]
[1]
  zone of inhibition at 200 µg/disc: 8 mm
[2]
  zone of inhibition at 200 µg/disc: 8 mm
[4]
  zone of inhibition at 200 µg/disc: 8 mm
[5]
  zone of inhibition at 200 µg/disc: 8 mm
[6]
  zone of inhibition at 200 µg/disc: 8 mm

## CC(=O)N(C(C)=O)c1nc(-c2nnc(S)n2-c2ccc(Oc3ccccc3)cc2)cs1
[14]
  mortality at 50 µg/mL: 100%
[1]
  zone of inhibition at 200 µg/disc: 20 mm
[2]
  zone of inhibition at 200 µg/disc: 8 mm
[8]
  MIC: 4 µg/mL (≈ 8.86 µM)
[3]
  IC50: 15 µM
[9]
  MIC: 2 µg/mL (≈ 4.43 µM)
[4]
  zone of inhibition at 200 µg/disc: 8 mm
[5]
  zone of inhibition at 200 µg/disc: 18 mm
[6]
  zone of inhibition at 200 µg/disc: 8 mm

## COc1ccccc1-n1c(S)nnc1-c1csc(N(C(C)=O)C(C)=O)n1
[15]
  MIC: 0.8 µg/mL (≈ 2.05 µM)
[1]
  zone of inhibition at 200 µg/disc: 20 mm
[2]
  zone of inhibition at 200 µg/disc: 8 mm
[9]
  MIC: 4 µg/mL (≈ 10.3 µM)
[4]
  zone of inhibition at 200 µg/disc: 16 mm
[5]
  zone of inhibition at 200 µg/disc: 8 mm
[6]
  zone of inhibition at 200 µg/disc: 8 mm

## Cc1ccc(-n2c(S)nnc2-c2csc(N)n2)cc1
[14]
  mortality at 50 µg/mL: 10.5%
[1]
  zone of inhibition at 200 µg/disc: 8 mm
[2]
  zone of inhibition at 200 µg/disc: 8 mm
[3]
  IC50: 24 µM
[4]
  zone of inhibition at 200 µg/disc: 8 mm
[5]
  zone of inhibition at 200 µg/disc: 8 mm
[6]
  zone of inhibition at 200 µg/disc: 8 mm

## CC(=O)N(C(C)=O)c1nc(-c2nnc(S)n2-c2ccccc2)cs1
[10]
  CC50: 33.2 µM
[1]
  zone of inhibition at 200 µg/disc: 8 mm
[2]
  zone of inhibition at 200 µg/disc: 8 mm
[3]
  IC50: 35 µM
[4]
  zone of inhibition at 200 µg/disc: 8 mm
[5]
  zone of inhibition at 200 µg/disc: 8 mm
[6]
  zone of inhibition at 200 µg/disc: 8 mm

## Nc1nc(-c2nnc(S)n2-c2ccc(Oc3ccccc3)cc2)cs1
[7]
  MIC: 1 µg/mL (≈ 2.72 µM)
[15]
  MIC: 0.5 µg/mL (≈ 1.36 µM)
[14]
  mortality at 50 µg/mL: 55.6%
[1]
  zone of inhibition at 200 µg/disc: 32 mm
[2]
  zone of inhibition at 200 µg/disc: 14 mm
[8]
  MIC: 0.5 µg/mL (≈ 1.36 µM)
[9]
  MIC: 0.5 µg/mL (≈ 1.36 µM)
[4]
  zone of inhibition at 200 µg/disc: 20 mm
[5]
  zone of inhibition at 200 µg/disc: 28 mm
[6]
  zone of inhibition at 200 µg/disc: 16 mm

## Nc1nc(-c2nnc(S)n2-c2ccc(Cl)cc2)cs1
[14]
  mortality at 50 µg/mL: 5%
[1]
  zone of inhibition at 200 µg/disc: 12 mm
[2]
  zone of inhibition at 200 µg/disc: 12 mm
[3]
  IC50: 18 µM
[4]
  zone of inhibition at 200 µg/disc: 8 mm
[5]
  zone of inhibition at 200 µg/disc: 8 mm
[6]
  zone of inhibition at 200 µg/disc: 8 mm

## COc1ccc(-n2c(S)nnc2-c2csc(N(C(C)=O)C(C)=O)n2)c(OC)c1
[14]
  mortality at 50 µg/mL: 0%
[1]
  zone of inhibition at 200 µg/disc: 8 mm
[2]
  zone of inhibition at 200 µg/disc: 8 mm
[3]
  IC50: 8 µM
[4]
  zone of inhibition at 200 µg/disc: 8 mm
[5]
  zone of inhibition at 200 µg/disc: 8 mm
[6]
  zone of inhibition at 200 µg/disc: 8 mm

## Nc1nc(-c2nnc(S)n2-c2ccccc2)cs1
[14]
  mortality at 50 µg/mL: 16.6%
[1]
  zone of inhibition at 200 µg/disc: 8 mm
[2]
  zone of inhibition at 200 µg/disc: 8 mm
[4]
  zone of inhibition at 200 µg/disc: 8 mm
[5]
  zone of inhibition at 200 µg/disc: 8 mm
[6]
  zone of inhibition at 200 µg/disc: 8 mm

## COc1ccccc1-n1c(S)nnc1-c1csc(N)n1
[15]
  MIC: 8 µg/mL (≈ 26.2 µM)
[1]
  zone of inhibition at 200 µg/disc: 16 mm
[2]
  zone of inhibition at 200 µg/disc: 8 mm
[3]
  IC50: 24 µM
[9]
  MIC: 4 µg/mL (≈ 13.1 µM)
[4]
  zone of inhibition at 200 µg/disc: 15 mm
[5]
  zone of inhibition at 200 µg/disc: 12 mm
[6]
  zone of inhibition at 200 µg/disc: 8 mm

## CC(=O)N(C(C)=O)c1nc(-c2nnc(S)n2-c2ccc(Cl)cc2)cs1
[1]
  zone of inhibition at 200 µg/disc: 21 mm
[2]
  zone of inhibition at 200 µg/disc: 8 mm
[8]
  MIC: 4 µg/mL (≈ 10.2 µM)
[3]
  IC50: 10 µM
[9]
  MIC: 4 µg/mL (≈ 10.2 µM)
[12]
  CC50: 29.1 µM
[4]
  zone of inhibition at 200 µg/disc: 8 mm
[5]
  zone of inhibition at 200 µg/disc: 16 mm
[6]
  zone of inhibition at 200 µg/disc: 8 mm

## GENTAMICIN
[7]
  MIC: 1 µg/mL
[1]
  inhibition zone (IZ): 25 mm
[8]
  MIC: 2 µg/mL
[9]
  MIC: 2 µg/mL
[4]
  inhibition zone (IZ): 20.8 mm
[5]
  inhibition zone (IZ): 26.5 mm
[6]
  inhibition zone (IZ): 19 mm

From ChEMBL document CHEMBL2413018, “Nonclassical antifolates, part 4. 5-(2-aminothiazol-4-yl)-4-phenyl-4H-1,2,4-triazole-3-thiols as a new class of DHFR inhibitors: synthesis, biological evaluation and molecular modeling study” (Eur J Med Chem, 2013)
